What was measured:
Format in all cases: functional
Coptotermes formosanus [1] = assay: Antifeedant activity against Coptotermes formosanus placed on 1 % wt/wt compound treated filter paper assessed as filter paper consumption measured 21 days post compound exposure (reference value: 44 +/- 1.1 mg)
Coptotermes formosanus [2] = assay: Termiticidal activity against Coptotermes formosanus placed on 1 % wt/wt compound treated filter paper assessed as termite mortality measured 21 days post compound exposure
Coptotermes formosanus [3] = assay: Termiticidal activity against Coptotermes formosanus placed on 1 % wt/wt compound treated filter paper assessed as termite mortality measured 11 days post compound exposure
Coptotermes formosanus [4] = assay: Termiticidal activity against Coptotermes formosanus placed on 1 % wt/wt compound treated filter paper assessed as termite mortality measured 3 days post compound exposure
Coptotermes formosanus [5] = assay: Antifeedant activity against Coptotermes formosanus placed on 1 % wt/wt compound treated filter paper assessed as filter paper consumption measured 21 days post compound exposure (reference value: 85 +/- 15.1 mg)
Coptotermes formosanus [6] = assay: Antifeedant activity against Coptotermes formosanus placed on 1 % wt/wt compound treated filter paper assessed as filter paper consumption measured 21 days post compound exposure (reference value: 15.9 +/- 10.4 mg)
Coptotermes formosanus [7] = assay: Antifeedant activity against Coptotermes formosanus placed on 1 % wt/wt compound treated filter paper assessed as filter paper consumption measured 21 days post compound exposure (reference value: 42.4 +/- 4.3 mg)
Coptotermes formosanus [8] = assay: Termiticidal activity against Coptotermes formosanus placed on 0.5 % wt/wt compound treated filter paper assessed as termite mortality measured 21 days post compound exposure
Method in brief: (§1)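 Treated filter paper disks moistened with 100 µL water; 20 C. formosanus workers (third instar or greater) plus 1 soldier per dish from field colonies kept on spruce, ca. 100% RH, 26.6 °C. Daily mortality scored for 3 weeks; cumulative percent mortality from four replicates, each a different colony; water-only controls; ANOVA, protected Fisher LSD (P < 0.05) after arcsine square-root transform.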

Coptotermes formosanus [9] = assay: Termiticidal activity against Coptotermes formosanus placed on 0.5 % wt/wt compound treated filter paper assessed as termite mortality measured 11 days post compound exposure; method in brief: as §1
Coptotermes formosanus [10] = assay: Antifeedant activity against Coptotermes formosanus placed on 0.5 % wt/wt compound treated filter paper assessed as filter paper consumption measured 21 days post compound exposure (reference value: 23.6 +/- 13.6 mg)
Coptotermes formosanus [11] = assay: Termiticidal activity against Coptotermes formosanus placed on 0.5 % wt/wt compound treated filter paper assessed as termite mortality measured 3 days post compound exposure; method in brief: as §1

| Compound | Activity (Coptotermes formosanus [1]) | mortality (Coptotermes formosanus [2]) | mortality (Coptotermes formosanus [3]) | mortality (Coptotermes formosanus [4]) | Activity (Coptotermes formosanus [5]) | Activity (Coptotermes formosanus [6]) | Activity (Coptotermes formosanus [7]) | mortality (Coptotermes formosanus [8]) | mortality (Coptotermes formosanus [9]) | Activity (Coptotermes formosanus [10]) | mortality (Coptotermes formosanus [11]) |
| --- | --- | --- | --- | --- | --- | --- | --- | --- | --- | --- | --- |
| COC1=C(Cl)C(=O)C(Cl)=C(OC)C1=O | 37.8 mg | 2.5% | 0% | 0% | – | – | – | – | – | – | – |
| COC1=C(OC)C(=O)C(C/C=C(\C)CC/C=C(\C)CC/C=C(\C)CC/C=C(\C)CC/C=C(\C)CC/C=C(\C)CC/C=C(\C)CC/C=C(\C)CC/C=C(\C)CCC=C(C)C)=C(C)C1=O [UBIDECARENONE] | – | 10% | 10% | 0% | 49.6 mg | – | – | – | – | – | – |
| Cc1ccc(NC2=C(Cl)C(=O)C(Nc3ccc(C)cc3)=C(Cl)C2=O)cc1 | 19.1 mg | 88.8% | 52.5% | 6.3% | – | – | – | – | – | – | – |
| COC1=CC(=O)C=C(OC)C1=O [2,6-DIMETHOXYQUINONE] | – | 3.3% | 3.3% | 0% | 75.9 mg | – | – | – | – | – | – |
| CCCCCCCCCCCCCC1=C(O)C(=O)C=C(O)C1=O [Rapanone] | – | 81.7% | 76.7% | 5% | – | 0.3 mg | – | – | – | – | – |
| CC(C)(C)C1=CC(=O)C=CC1=O | – | 28.3% | 18.3% | 13.3% | 60.4 mg | – | – | – | – | – | – |
| COc1ccccc1NC1=C(Cl)C(=O)C(Nc2ccccc2OC)=C(Cl)C1=O | 40.1 mg | 2.5% | 0% | 1.3% | – | – | – | – | – | – | – |
| Cc1ccc(C2=CC(=O)C=CC2=O)cc1 | – | 38.3% | 16.7% | 5% | 43.2 mg | – | – | – | – | – | – |
| CC1=CC(=O)C=CC1=O [Cresoquinone] | – | 20% | 11.7% | 1.7% | 22.5 mg | – | – | – | – | – | – |
| CC1=CC(=O)C(C(C)(C)C)=CC1=O | – | 26.7% | 21.7% | 5% | 68.3 mg | – | – | – | – | – | – |
| COC1=C(OC)C(=O)C(C/C=C(\C)CCC=C(C)C)=C(C)C1=O [Coenzyme Q2] | – | 25% | 15% | 0% | 56.1 mg | – | – | – | – | – | – |
| COC1=C(OC)C(=O)C(C/C=C(\C)CC/C=C(\C)CC/C=C(\C)CCC=C(C)C)=C(C)C1=O [Coenzyme Q4] | – | 15% | 11.7% | 1.7% | 74.6 mg | – | – | – | – | – | – |
| COC1=C(OC)C(=O)C(C)=CC1=O [Ubiquinone Qo] | – | 90% | 81.7% | 75% | – | – | 7.2 mg | – | – | – | – |
| COc1cccc(NC2=C(Cl)C(=O)C(Nc3cccc(OC)c3)=C(Cl)C2=O)c1 | 34.9 mg | 33.8% | 1.3% | 0% | – | – | – | – | – | – | – |
| COC1=C(OC)C(=O)C(CCCCCCCCCCO)=C(C)C1=O [IDEBENONE] | – | 38.3% | 0% | 0% | – | – | 37.9 mg | – | – | – | – |
| CNC1=C(Cl)C(=O)C(NC)=C(Cl)C1=O | 7.8 mg | 100% | 90% | 8.8% | – | – | – | – | – | – | – |

| Compound | Activity (Coptotermes formosanus [1]) | mortality (Coptotermes formosanus [2]) | mortality (Coptotermes formosanus [3]) | mortality (Coptotermes formosanus [4]) | Activity (Coptotermes formosanus [5]) | Activity (Coptotermes formosanus [6]) | Activity (Coptotermes formosanus [7]) | mortality (Coptotermes formosanus [8]) | mortality (Coptotermes formosanus [9]) | Activity (Coptotermes formosanus [10]) | mortality (Coptotermes formosanus [11]) |
| --- | --- | --- | --- | --- | --- | --- | --- | --- | --- | --- | --- |
| CCCCCCCCCCC1=C(C)C(=O)C(OC)=C(OC)C1=O [DECYLUBIQUINONE] | – | 100% | 75% | 13.3% | – | – | 19.3 mg | – | – | – | – |
| COC1=C(OC)C(=O)C(Cl)=C(Cl)C1=O | – | – | – | – | – | – | – | 30% | 8.8% | 19.3 mg | 2.5% |
| COC1=CC(=O)C(c2ccccc2)=CC1=O | – | 31.7% | 6.7% | 3.3% | – | – | 35.8 mg | – | – | – | – |
| COC1=CC(=O)C=CC1=O | – | 31.7% | 21.7% | 13.3% | 6.5 mg | – | – | – | – | – | – |
| CCCCCCCCCCCC1=C(O)C(=O)C=C(O)C1=O [EMBELIN] | – | 46.7% | 18.3% | 3.3% | 10.7 mg | – | – | – | – | – | – |
| COC1=CC(=O)C(C)=CC1=O [Coprinin] | – | 93.3% | 56.7% | 18.3% | 4.2 mg | – | – | – | – | – | – |
| O=C1C=CC(=O)C=C1 [BENZOQUINONE] | – | – | – | – | 80.7 mg | – | – | – | – | – | – |
| COC1=C(OC)C(=O)C(C/C=C(\C)CC/C=C(\C)CC/C=C(\C)CC/C=C(\C)CC/C=C(\C)CC/C=C(\C)CC/C=C(\C)CC/C=C(\C)CCC=C(C)C)=C(C)C1=O [Coenzyme Q9] | – | 15% | 15% | 15% | 63.9 mg | – | – | – | – | – | – |
| COC1=CC(=O)C(C[P+](c2ccccc2)(c2ccccc2)c2ccccc2)=CC1=O.[Cl-] | – | 98.3% | 60% | 13.3% | – | – | 5.3 mg | – | – | – | – |
| COC1=CC(=O)C(OC)=CC1=O | – | 8.3% | 6.7% | 3.3% | 107 mg | – | – | – | – | – | – |
| COc1ccc(NC2=C(Cl)C(=O)C(Nc3ccc(OC)cc3)=C(Cl)C2=O)cc1 | 39.8 mg | 57.5% | 3.8% | 1.3% | – | – | – | – | – | – | – |
| O=C1C(Cl)=C(Nc2ccccc2)C(=O)C(Cl)=C1Nc1ccccc1 | 36.3 mg | 60% | 40% | 0% | – | – | – | – | – | – | – |
| O=C1C(Cl)=C(Nc2ccc(Cl)cc2)C(=O)C(Cl)=C1Nc1ccc(Cl)cc1 | 22.7 mg | 86.3% | 62.5% | 10% | – | – | – | – | – | – | – |
| COC1=C(OC)C(=O)C(C/C=C(\C)CC/C=C(\C)CC/C=C(\C)CC/C=C(\C)CC/C=C(\C)CCC=C(C)C)=C(C)C1=O [Coenzyme Q6] | – | 18.3% | 6.7% | 1.7% | 97.3 mg | – | – | – | – | – | – |
| O=C1C(Cl)=C(Nc2cccc([N+](=O)[O-])c2)C(=O)C(Cl)=C1Nc1cccc([N+](=O)[O-])c1 | 18.3 mg | 90% | 75% | 0% | – | – | – | – | – | – | – |
| CC1=C(Br)C(=O)C(Br)=C(Cl)C1=O | – | – | – | – | – | – | – | 31.3% | 22.5% | 26.1 mg | 2.5% |

From ChEMBL document CHEMBL3045504, “Activity of 1,4-benzoquinones against formosan subterranean termites (Coptotermes formosanus)” (2008)
